Measurements from ChEMBL document CHEMBL1125612, “Synthesis and biological activity of D3-trishomocubyl-4-amines” (J Med Chem, 1991).

Assays:
[1] = species: Mus musculus; experiment: Anticataleptic activity for reversing the reserpine-induced catalepsy in mice.; assay type: functional
Procedure, shortened: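 Male CD-1 mice fasted 18 h, given reserpine 5 mg/kg i.p. 4 h before oral compound (1% tragacanth, 10 mL/kg; 100, 30, 10 mg/kg; groups of five).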

[2] = system: Mus musculus; experiment: Anti-oxotremorine activity (anticholinergic property) and reduction of salivation in mice at a dose of 10 mg/kg.; assay type: functional
Procedure, shortened: (§1)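 Male CD-1 mice, food withheld 18 h, water ad libitum except during observation. Compound in 1% tragacanth given orally (10 mL/kg) to groups of 10 at 100, 30 or 10 mg/kg. Oxotremorine 0.4 mg/kg i.p. 30 min later. Salivation and tremor each scored 0-3 at 10, 20 and 30 min after oxotremorine. Mean score ±SEM.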

[3] = system: Mus musculus; experiment: Anti-oxotremorine activity (anticholinergic property) and reduction of tremor in mice at a dose of 10 mg/kg.; assay type: functional; procedure, shortened: as §1
[4] = Acute toxicity in mice (24 hours).; assay type: organism-based; settings: mouse, in vivo
[5] = system: Mus musculus; experiment: Anti-oxotremorine activity (anticholinergic property) and reduction of tremor in mice at a dose of 30 mg/kg.; assay type: functional
Procedure, shortened: (§2)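 Male CD-1 mice, food-deprived 18 h, with water ad libitum except during observation. Groups of 10 received oral treatment in 1% tragacanth at 10 mL/kg. Test agents were dosed at 100, 30 or 10 mg/kg; the reference standard or vehicle was given instead where used. Oxotremorine 0.4 mg/kg i.p. followed 30 min later. Tremor and salivation were each scored 0-3 at 10, 20 and 30 min, reported as mean score ± SEM.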

[6] = system: Mus musculus; experiment: Anti-oxotremorine activity (anticholinergic property) and reduction of salivation in mice at a dose of 30 mg/kg.; assay type: functional; procedure, shortened: as §2
[7] = system: Mus musculus; experiment: Anti-oxotremorine activity (anticholinergic property) and reduction of tremor in mice at a dose of 100 mg/kg.; assay type: functional; procedure, shortened: as §1
[8] = system: Mus musculus; experiment: Anti-oxotremorine activity (anticholinergic property) and reduction of salivation in mice at a dose of 100 mg/kg.; assay type: functional; procedure, shortened: as §1
[9] = system: Mus musculus; experiment: Anti-oxotremorine activity (anticholinergic property) and reduction of tremor in mice at a dose of 3 mg/kg.; assay type: functional
[10] = system: Mus musculus; experiment: Anti-oxotremorine activity (anticholinergic property) and reduction of salivation in mice at a dose of 3 mg/kg.; assay type: functional

| Compound | ED50 [1] | Mean score [2] | Mean score [3] | LD50 at 24 h [4] | Mean score [5] | Mean score [6] | Mean score [7] | Mean score [8] | Mean score [9] | Mean score [10] |
| --- | --- | --- | --- | --- | --- | --- | --- | --- | --- | --- |
| CCCCN[C@H]1[C@H]2C3C4C[C@H]2[C@H]2C4CC3C21C (stereo not given in full) | 15 mg/kg | 1.2 | 1.2 | 150 mg/kg | – | – | – | – | – | – |
| CC12C3CC4C5C[C@H]([C@H](C53)[C@@H]1NCCc1ccccc1)[C@@H]42 (stereo not given in full) | 150 mg/kg | – | – | > 1000 mg/kg | 1.3 | 1.3 | – | – | – | – |
| NC12CC3CC(CC(C3)C1)C2 [AMANTADINE] | 17 mg/kg | – | – | – | – | – | 1.7 | 1.1 | – | – |
| CC12C3CC4C5C[C@H]([C@H](C53)[C@@H]1NCc1ccccc1)[C@@H]42 (stereo not given in full) | 34 mg/kg | – | – | > 1000 mg/kg | 1.5 | 1.5 | – | – | – | – |
| CCN[C@H]1[C@H]2C3C4C[C@H]2[C@H]2C4CC3C21c1ccccc1 (stereo not given in full) | 14 mg/kg | 1 | 1.3 | 261 mg/kg | – | – | – | – | – | – |
| CN1[C@@H]2CC[C@H]1C[C@@H](OC(=O)C(CO)c1ccccc1)C2 (stereo not given in full) [ATROPINE] | – | – | – | – | – | – | – | – | 0.5 | 0 |
| N[C@H]1[C@H]2C3C4C[C@H]2[C@H]2C4CC3C21c1ccccc1 (stereo not given in full) | 16 mg/kg | – | – | 681 mg/kg | 1.6 | 1.2 | – | – | – | – |
